Experimental data published in ChEMBL document CHEMBL4613214, “In Vitro Activation of Cytochrome P450 46A1 (CYP46A1) by Efavirenz-Related Compounds” (J Med Chem, 2020).
Activity calls are given as the source filed them. The rule behind the calls is not given here.

Key:
Homo sapiens [1] = species on record: Homo sapiens; assay: Activation of recombinant human C-terminal 4His-tagged CYP46A1 delta(2 to 50) K358L mutant expressed in Escherichia coli at 20 uM using cholesterol as substrate measured after 30 mins in presence of cytochrome P450 oxidoreductase by gas chromatography-mass spectrometry
Procedure, shortened: (§1)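 Fixed 20 μM test compound (final, 2% methanol) with 0.5 μM purified Δ(2-50)CYP46A1 (wild type or mutant) and 1.0 μM rat P450 oxidoreductase. Buffer: 50 mM KPi pH 7.2, 100 mM NaCl, 40 μg/mL dilauroylphosphatidylcholine, 40 μM cholesterol, catalase, NADPH-regenerating system. Run 30 min at 37 °C. 24-Hydroxycholesterol measured by GC-MS against a deuterated internal standard. Fold activation over no-activator control; mean ± SD, three independent experiments.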

Homo sapiens [2] = species on record: Homo sapiens; assay: Activation of recombinant human C-terminal 4His-tagged CYP46A1 delta(2 to 50) K358R mutant expressed in Escherichia coli at 20 uM using cholesterol as substrate measured after 30 mins in presence of cytochrome P450 oxidoreductase by gas chromatography-mass spectrometry; procedure, shortened: as §1
Homo sapiens [3] = species on record: Homo sapiens; assay: Activation of recombinant human C-terminal 4His-tagged CYP46A1 delta(2 to 50) K358A mutant expressed in Escherichia coli at 20 uM using cholesterol as substrate measured after 30 mins in presence of cytochrome P450 oxidoreductase by gas chromatography-mass spectrometry; procedure, shortened: as §1
Homo sapiens [4] = species on record: Homo sapiens; assay: Activation of recombinant human C-terminal 4His-tagged CYP46A1 delta(2 to 50) R415A mutant expressed in Escherichia coli at 20 uM using cholesterol as substrate measured after 30 mins in presence of cytochrome P450 oxidoreductase by gas chromatography-mass spectrometry; procedure, shortened: as §1
Homo sapiens [5] = species on record: Homo sapiens; assay: Activation of recombinant human C-terminal 4His-tagged CYP46A1 delta(2 to 50) Y427A mutant expressed in Escherichia coli at 20 uM using cholesterol as substrate measured after 30 mins in presence of cytochrome P450 oxidoreductase by gas chromatography-mass spectrometry; procedure, shortened: as §1
[6] = test system: Cholesterol 24-hydroxylase (Homo sapiens), Q9Y6A2 [UNDEFINED MUTATION]; assay: Activation of recombinant human C-terminal 4His-tagged CYP46A1 delta(2 to 50) mutant expressed in Escherichia coli at 20 uM using cholesterol as substrate measured after 30 mins in presence of cytochrome P450 oxidoreductase and L-Glu by gas chromatography-mass spectrometry relative to control
Sequence of Cholesterol 24-hydroxylase (Homo sapiens), Q9Y6A2 [UNDEFINED MUTATION] (Q9Y6A2 whole entry, looked up, stated change not applied): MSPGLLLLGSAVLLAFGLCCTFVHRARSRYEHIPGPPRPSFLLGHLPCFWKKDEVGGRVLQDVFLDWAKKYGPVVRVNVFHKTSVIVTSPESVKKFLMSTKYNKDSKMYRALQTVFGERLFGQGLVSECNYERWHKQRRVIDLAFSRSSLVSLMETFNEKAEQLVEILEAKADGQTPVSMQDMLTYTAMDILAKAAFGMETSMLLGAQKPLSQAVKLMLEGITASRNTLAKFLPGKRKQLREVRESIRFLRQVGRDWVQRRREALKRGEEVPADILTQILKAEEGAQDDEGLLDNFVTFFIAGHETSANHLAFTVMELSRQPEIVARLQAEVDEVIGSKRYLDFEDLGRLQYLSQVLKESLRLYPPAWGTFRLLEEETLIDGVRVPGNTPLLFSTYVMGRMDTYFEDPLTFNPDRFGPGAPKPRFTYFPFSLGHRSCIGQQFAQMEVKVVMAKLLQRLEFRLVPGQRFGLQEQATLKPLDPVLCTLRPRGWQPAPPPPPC
Procedure, shortened: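 Co-incubation of 100 μM L-Glu with 20 μM test compound, 0.5 μM Δ(2-50)CYP46A1 and 1.0 μM P450 oxidoreductase. Buffer: 50 mM KPi pH 7.2, 100 mM NaCl, phospholipid, 40 μM cholesterol, NADPH-regenerating system. Run 30 min at 37 °C. 24-Hydroxycholesterol measured by GC-MS with a deuterated internal standard. Fold activation relative to control; mean ± SD of three experiments.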

[7] = test system: Cholesterol 24-hydroxylase (Homo sapiens), Q9Y6A2 [UNDEFINED MUTATION]; assay: Activation of recombinant human C-terminal 4His-tagged CYP46A1 delta(2 to 50) mutant expressed in Escherichia coli at 20 uM using cholesterol as substrate measured after 30 mins in presence of cytochrome P450 oxidoreductase by gas chromatography-mass spectrometry relative to control; procedure, shortened: as §1
Homo sapiens [8] = species on record: Homo sapiens; assay: Activation of recombinant human C-terminal 4His-tagged CYP46A1 delta(2 to 50) Y427F mutant expressed in Escherichia coli at 20 uM using cholesterol as substrate measured after 30 mins in presence of cytochrome P450 oxidoreductase by gas chromatography-mass spectrometry; procedure, shortened: as §1
[9] = test system: Cholesterol 24-hydroxylase (Homo sapiens), Q9Y6A2 [UNDEFINED MUTATION]; assay: Activation of recombinant human C-terminal 4His-tagged CYP46A1 delta(2 to 50) mutant expressed in Escherichia coli using cholesterol as substrate measured after 30 mins in presence of cytochrome P450 oxidoreductase by gas chromatography-mass spectrometry
Procedure, shortened: (§2)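 Concentration-dependence curves with test compound at 0–100 μM (2% final methanol). Enzyme: 0.5 μM Δ(2-50)CYP46A1 plus 1.0 μM P450 oxidoreductase. Buffer: KPi pH 7.2, 100 mM NaCl, dilauroylphosphatidylcholine, 40 μM cholesterol, catalase, NADPH-regenerating system. Run 30 min at 37 °C. 24-Hydroxycholesterol quantified by GC-MS with a deuterated internal standard, expressed as nmol/nmol P450/min; mean ± SD, three experiments.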

[10] = molecular target: T1, Cholesterol 24-hydroxylase (Homo sapiens, UniProt Q9Y6A2); assay: Inhibition of recombinant human C-terminal 4His-tagged CYP46A1 delta(2 to 50) mutant expressed in Escherichia coli at 60 to 100 uM using cholesterol as substrate measured after 30 mins in presence of cytochrome P450 oxidoreductase by gas chromatography-mass spectrometry; type: ADME; settings: 0.5 h; procedure, shortened: as §2
T1 sequence (Q9Y6A2 whole entry, looked up, stated change not applied): as above

Homo sapiens [11] = species on record: Homo sapiens; assay: Activation of recombinant human C-terminal 4His-tagged CYP46A1 delta(2 to 50) F405A mutant expressed in Escherichia coli at 20 uM using cholesterol as substrate measured after 30 mins in presence of cytochrome P450 oxidoreductase by gas chromatography-mass spectrometry; procedure, shortened: as §1
Homo sapiens [12] = species on record: Homo sapiens; assay: Activation of recombinant human C-terminal 4His-tagged CYP46A1 delta(2 to 50) F416A mutant expressed in Escherichia coli at 20 uM using cholesterol as substrate measured after 30 mins in presence of cytochrome P450 oxidoreductase by gas chromatography-mass spectrometry; procedure, shortened: as §1
[13] = molecular target: T1, Cholesterol 24-hydroxylase; assay: Inhibition of recombinant human C-terminal 4His-tagged CYP46A1 delta(2 to 50) mutant expressed in Escherichia coli at up to 100 uM using cholesterol as substrate measured after 30 mins in presence of cytochrome P450 oxidoreductase by gas chromatography-mass spectrometry; type: ADME; settings: 0.5 h; procedure, shortened: as §2
[14] = molecular target: T1, Cholesterol 24-hydroxylase; assay: Binding affinity to recombinant human C-terminal 4His-tagged CYP46A1 delta(2 to 50) mutant expressed in Escherichia coli in absence of substrate at 24 degC by stopped-flow spectrophotometric method
[15] = test system: Cholesterol 24-hydroxylase (Homo sapiens), Q9Y6A2 [UNDEFINED MUTATION]; assay: Binding affinity to recombinant human C-terminal 4His-tagged CYP46A1 delta(2 to 50) mutant expressed in Escherichia coli at 15 to 30 uM in absence of substrate by UV-spectrophotometric method
Procedure, shortened: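 Stopped-flow rapid-scanning spectrophotometry at 23 °C. Substrate-free CYP46A1 (4 μM, in 50 mM KPi pH 7.2 with 100 mM NaCl) was mixed with an equal volume of compound in the same buffer. Spectra were collected over 330–570 nm, and binding rates (kobserved) were fitted.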

[16] = test system: Cholesterol 24-hydroxylase (Homo sapiens), Q9Y6A2 [UNDEFINED MUTATION]; assay: Binding affinity to substrate free recombinant human C-terminal 4His-tagged CYP46A1 delta(2 to 50) mutant expressed in Escherichia coli assessed as Kon rate of cholesterol by stopped-flow spectrophotometric method
[17] = test system: Cholesterol 24-hydroxylase (Homo sapiens), Q9Y6A2 [UNDEFINED MUTATION]; assay: Binding affinity to substrate bound recombinant human C-terminal 4His-tagged CYP46A1 delta(2 to 50) mutant expressed in Escherichia coli assessed as Koff rate of cholesterol by stopped-flow spectrophotometric method
Procedure, shortened: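 Release rate was measured by stopped-flow chase at 23 °C. A prebound complex (4 μM CYP46A1 plus 4 μM cholesterol, 50 mM KPi pH 7.2, 100 mM NaCl) was mixed with excess clotrimazole (40 μM). The rise in Δ(A437−A416) was followed, and 8–12 traces were averaged and fitted. Values are mean ± SD of three independent experiments.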

[18] = test system: Cholesterol 24-hydroxylase (Homo sapiens), Q9Y6A2 [UNDEFINED MUTATION]; assay: Binding affinity to recombinant human C-terminal 4His-tagged CYP46A1 delta(2 to 50) mutant expressed in Escherichia coli at 2 uM in presence of substrate by UV-spectrophotometric method
Procedure, shortened: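 Stopped-flow rapid-scanning spectrophotometry at 23 °C in 50 mM KPi pH 7.2 with 100 mM NaCl. A premixed 4 μM CYP46A1·4 μM cholesterol complex was mixed with compound, and spectral changes were followed over 330–570 nm.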

O=C1Nc2c(O)cc(Cl)cc2[C@@](C#CC2CC2)(C(F)(F)F)O1
Activity (Homo sapiens [1]): Active
Activity (Homo sapiens [2]): Active
Activity (Homo sapiens [3]): Active
Activity (Homo sapiens [4]): Active
Activity (Homo sapiens [5]): Active
fold change (FC) [6]: 7.4
fold change (FC) [7]: 6.2
Activity (Homo sapiens [8]): Active
Activity [9]: Dose-dependent effect
inhibition (INH) [10]: Not Active
Activity (Homo sapiens [11]): Active
Activity (Homo sapiens [12]): Active

FC(F)(F)[C@@]1(C#CC2CC2)OCNc2ccc(Cl)cc21
Activity (Homo sapiens [1]): Active
Activity (Homo sapiens [2]): Active
inhibition (INH) [13]: Not Active
Activity (Homo sapiens [3]): Active
Activity (Homo sapiens [4]): inactive
Activity (Homo sapiens [5]): Active
Activity [6]: inactive
fold change (FC) [7]: 2.5
Activity (Homo sapiens [8]): Active
Activity [9]: Dose-dependent effect
Activity (Homo sapiens [11]): inactive
Activity (Homo sapiens [12]): Active

CCCC#CC1(C(F)(F)F)OC(=O)Nc2ccc(Cl)cc21 (racemic)
Activity (Homo sapiens [1]): inactive
Activity (Homo sapiens [2]): inactive
Activity (Homo sapiens [3]): inactive
Activity (Homo sapiens [4]): Active
Activity (Homo sapiens [5]): inactive
fold change (FC) [6]: 3.7
fold change (FC) [7]: 3.1
Activity (Homo sapiens [8]): inactive
Activity [9]: Dose-dependent effect
inhibition (INH) [10]: Not Active
Activity (Homo sapiens [11]): Active
Activity (Homo sapiens [12]): inactive

O=C1Nc2cc(O)c(Cl)cc2C(C#CC2CC2)(C(F)(F)F)O1 (racemic)
Activity (Homo sapiens [1]): Active
Activity (Homo sapiens [2]): Active
Activity (Homo sapiens [3]): Active
Activity (Homo sapiens [4]): Active
Activity (Homo sapiens [5]): Active
fold change (FC) [6]: 6.8
fold change (FC) [7]: 5.8
Activity (Homo sapiens [8]): Active
Activity [9]: Dose-dependent effect
inhibition (INH) [10]: Not Active
Activity (Homo sapiens [11]): Active
Activity (Homo sapiens [12]): Active

O=C1CC(C#CC2CC2)(C(F)(F)F)c2cc(Cl)ccc2N1 (racemic)
Activity (Homo sapiens [1]): inactive
Activity (Homo sapiens [2]): inactive
Activity (Homo sapiens [3]): inactive
Activity (Homo sapiens [4]): Active
Activity (Homo sapiens [5]): inactive
fold change (FC) [6]: 4.6
fold change (FC) [7]: 3.9
Activity (Homo sapiens [8]): inactive
Activity [9]: Dose-dependent effect
inhibition (INH) [10]: Not Active
Activity (Homo sapiens [11]): Active
Activity (Homo sapiens [12]): inactive

O=C1Cc2ccc(Cl)cc2C(C#CC2CC2)(C(F)(F)F)O1 (racemic)
Activity (Homo sapiens [1]): Active
Activity (Homo sapiens [2]): Active
inhibition (INH) [13]: Not Active
Activity (Homo sapiens [3]): Active
Activity (Homo sapiens [4]): Active
Activity (Homo sapiens [5]): Active
fold change (FC) [6]: 2.8
fold change (FC) [7]: 1.9
Activity (Homo sapiens [8]): Active
Activity (Homo sapiens [11]): Active
Activity (Homo sapiens [12]): Active

CC1Nc2ccc(Cl)cc2C(C#CC2CC2)(C(F)(F)F)O1 (racemic)
Activity (Homo sapiens [1]): Active
Activity (Homo sapiens [2]): Active
Activity (Homo sapiens [3]): Active
Activity (Homo sapiens [4]): inactive
Activity (Homo sapiens [5]): Active
Activity [6]: inactive
fold change (FC) [7]: 2.6
Activity (Homo sapiens [8]): Active
Activity [9]: Dose-dependent effect
inhibition (INH) [10]: Not Active
Activity (Homo sapiens [11]): inactive
Activity (Homo sapiens [12]): Active

O=C1Nc2c(O)cc(Cl)cc2C(C#CC2CC2)(C(F)(F)F)O1 (racemic)
Activity [9]: Dose-dependent effect
inhibition (INH) [10]: Not Active

O=C1Nc2c(O)cc(Cl)cc2C(C#CC2(O)CC2)(C(F)(F)F)O1 (racemic)
Activity (Homo sapiens [1]): Active
Activity (Homo sapiens [2]): Active
Activity (Homo sapiens [3]): Active
Activity (Homo sapiens [4]): inactive
Kd [14]: 5 µM
Activity (Homo sapiens [5]): Active
Activity [15]: inactive
fold change (FC) [6]: 4.8
fold change (FC) [7]: 6.1
Activity (Homo sapiens [8]): Active
K [16]: 0.7 ×10⁶ /M/s
K [17]: 3.6 s⁻¹
Activity (Homo sapiens [11]): inactive
Activity (Homo sapiens [12]): Active
Activity [18]: inactive

O=C1Nc2ccc(Cl)cc2[C@@](C#CC2CC2)(C(F)(F)F)O1 [EFAVIRENZ]
Activity (Homo sapiens [1]): inactive
Activity (Homo sapiens [2]): inactive
Activity (Homo sapiens [3]): inactive
Activity (Homo sapiens [4]): Active
Activity (Homo sapiens [5]): inactive
inhibition (INH) [10]: Active
Activity (Homo sapiens [11]): Active
Activity (Homo sapiens [12]): inactive
